Values belong to the molecule of their own block, whether it stands above or below them. The source made the active and inactive calls. The calls are words filed in the database; no cut-off is given here.
Tests used:
Protein smoothened = Protein smoothened (Mus musculus, UniProt P56726); experiment: Antagonist activity at smo in SAG-treated mouse Light2 cells after 48 hrs by renilla luciferase reporter gene assay; assay type: functional
In short: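 NIH3T3 Shh-Light II cells carry a stable Gli-responsive firefly luciferase reporter plus pRL-TK Renilla. They were stimulated with SAG 200 nM and treated with compound for 48 h. Read-out was dual-luciferase, as the Luciferase/Renilla ratio. Mean ± SD of three independent experiments, each in triplicate.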

Zinc finger protein GLI1 = biological target: T1, Zinc finger protein GLI1 (Mus musculus, UniProt P47806); experiment: Inhibition of Gli1 transcriptional activity in mouse embroyonic fibroblasts after 24 hrs by renilla luciferase reporter gene assay
T1 sequence (P47806 whole entry): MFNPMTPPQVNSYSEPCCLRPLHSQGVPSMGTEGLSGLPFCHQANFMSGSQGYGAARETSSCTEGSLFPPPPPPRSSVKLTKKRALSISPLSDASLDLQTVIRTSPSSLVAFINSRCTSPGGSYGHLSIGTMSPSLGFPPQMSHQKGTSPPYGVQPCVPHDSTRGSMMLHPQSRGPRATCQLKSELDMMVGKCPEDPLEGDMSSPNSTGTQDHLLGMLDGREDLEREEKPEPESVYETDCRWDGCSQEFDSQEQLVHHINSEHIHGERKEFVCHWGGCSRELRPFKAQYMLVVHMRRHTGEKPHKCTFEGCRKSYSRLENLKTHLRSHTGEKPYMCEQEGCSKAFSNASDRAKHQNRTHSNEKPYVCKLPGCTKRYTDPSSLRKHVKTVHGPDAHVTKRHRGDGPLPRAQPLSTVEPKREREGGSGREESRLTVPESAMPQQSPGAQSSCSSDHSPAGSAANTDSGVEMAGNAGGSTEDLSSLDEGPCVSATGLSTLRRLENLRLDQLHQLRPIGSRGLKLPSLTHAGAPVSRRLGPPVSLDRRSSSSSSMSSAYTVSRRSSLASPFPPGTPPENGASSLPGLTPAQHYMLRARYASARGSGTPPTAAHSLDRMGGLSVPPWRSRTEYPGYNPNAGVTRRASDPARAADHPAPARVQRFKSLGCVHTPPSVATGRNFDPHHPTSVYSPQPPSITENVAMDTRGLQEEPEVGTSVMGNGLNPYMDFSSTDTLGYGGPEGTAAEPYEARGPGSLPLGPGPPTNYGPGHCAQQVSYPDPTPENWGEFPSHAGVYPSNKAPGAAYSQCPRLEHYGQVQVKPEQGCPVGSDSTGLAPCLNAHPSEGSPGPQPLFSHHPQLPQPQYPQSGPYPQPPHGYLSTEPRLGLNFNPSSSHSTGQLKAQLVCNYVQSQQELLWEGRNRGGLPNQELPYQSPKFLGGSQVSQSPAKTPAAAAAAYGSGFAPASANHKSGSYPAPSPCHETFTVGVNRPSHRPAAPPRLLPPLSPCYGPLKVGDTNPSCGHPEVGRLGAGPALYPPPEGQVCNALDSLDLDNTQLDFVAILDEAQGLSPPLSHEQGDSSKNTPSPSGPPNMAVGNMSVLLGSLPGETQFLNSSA
In short: (§1)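 Wild-type MEFs expressing ectopic Gli1 were transfected with 12XGliBS-Luc, pRL-TK Renilla and empty or Gli1 vector. They were exposed to rising compound concentrations for 24 h; DMSO-only controls. Luciferase/Renilla ratio; mean ± SD of three independent experiments.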

Medulloblastoma cell [1] = experiment: Growth inhibition of mouse Ptch+/- medulloblastoma cells at 0.125 uM after 72 hrs relative to control; assay type: functional; details: read-out: GI
In short: (§2)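 Primary medulloblastoma cells were freshly isolated from Ptch+/- mouse tumors. They were kept in short-term culture in Neurobasal Media-A with B27 minus vitamin A to retain Hh sensitivity. Cells were exposed to single compounds for 72 h, and percent growth inhibition was reported as mean ± SD.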

Medulloblastoma cell [2] = experiment: Growth inhibition of mouse Ptch+/- medulloblastoma cells at 0.25 uM after 72 hrs relative to control; assay type: functional; details: read-out: GI; in short: as §2
Medulloblastoma cell [3] = experiment: Growth inhibition of mouse Ptch+/- medulloblastoma cells at 0.5 uM after 72 hrs relative to control; assay type: functional; details: read-out: GI; in short: as §2
Medulloblastoma cell [4] = experiment: Growth inhibition of mouse Ptch+/- medulloblastoma cells at 1 uM after 72 hrs relative to control; assay type: functional; details: read-out: GI; in short: as §2
Medulloblastoma cell [5] = experiment: Growth inhibition of mouse Ptch+/- medulloblastoma cells at 2 uM after 72 hrs relative to control; assay type: functional; details: read-out: GI
[6] = biological target: T2, Zinc finger protein GLI1 (Mus musculus) (UniProt P47806); experiment: Inhibition of Gli1 transcriptional activity in Smo-/- mouse embroyonic fibroblasts up to 20 uM after 24 hrs by renilla luciferase reporter gene assay
T2 sequence (whole entry): T1 sequence (P47806 whole entry)
In short: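 Smo-/- MEFs were transfected with 12xGliBS-Luc and pRL-TK Renilla plus empty or Gli1 vector. They were treated with increasing concentrations of compound for 24 h; DMSO-only controls. Read-out was luciferase normalized to Renilla. Mean ± SD of three independent experiments; t-test versus DMSO.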

[7] = biological target: Protein smoothened (Mus musculus) (UniProt P56726); experiment: Antagonist activity at smo in SuFu-/- mouse embroyonic fibroblasts assessed as downregulation of Gli1 mRNA levels after 48 hrs by qRT-PCR method; assay type: functional
Sequence of Protein smoothened (Mus musculus) (P56726 whole entry): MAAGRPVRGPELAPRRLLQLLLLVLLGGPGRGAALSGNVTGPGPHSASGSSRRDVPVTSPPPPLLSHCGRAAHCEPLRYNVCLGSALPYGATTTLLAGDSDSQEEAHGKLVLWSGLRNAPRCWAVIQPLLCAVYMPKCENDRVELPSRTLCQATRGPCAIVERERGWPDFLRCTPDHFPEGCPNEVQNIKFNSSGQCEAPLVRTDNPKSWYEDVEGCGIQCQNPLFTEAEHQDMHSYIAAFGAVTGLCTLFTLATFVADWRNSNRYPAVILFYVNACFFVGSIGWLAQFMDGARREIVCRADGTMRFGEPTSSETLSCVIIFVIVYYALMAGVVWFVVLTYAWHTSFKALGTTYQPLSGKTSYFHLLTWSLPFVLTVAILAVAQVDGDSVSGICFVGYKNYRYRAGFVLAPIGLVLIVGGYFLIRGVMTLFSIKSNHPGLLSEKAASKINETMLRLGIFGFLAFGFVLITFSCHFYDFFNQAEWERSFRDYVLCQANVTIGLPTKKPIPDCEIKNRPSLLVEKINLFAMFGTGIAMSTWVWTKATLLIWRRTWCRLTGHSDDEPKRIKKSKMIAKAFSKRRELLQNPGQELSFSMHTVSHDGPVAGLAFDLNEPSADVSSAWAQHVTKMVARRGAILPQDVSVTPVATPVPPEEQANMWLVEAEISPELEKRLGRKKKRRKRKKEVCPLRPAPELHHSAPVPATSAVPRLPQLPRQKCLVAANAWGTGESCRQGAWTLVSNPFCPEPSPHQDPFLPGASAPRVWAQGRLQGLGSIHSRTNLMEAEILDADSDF
In short: (§3)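 SuFu-/- MEFs were grown in DMEM with 10% FBS, antibiotics and L-glutamine, then treated with compound for 48 h; DMSO-only controls. Gli1 and Gli2 mRNA were measured by qRT-PCR and normalized to HPRT. Mean ± SD of three independent experiments; Student's t-test versus DMSO.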

Medulloblastoma cell [8] = experiment: Synergistic growth inhibition of mouse Ptch+/- medulloblastoma cells at 0.125 uM after 72 hrs in presence of Gli inhibitor GlaB; assay type: functional; details: read-out: GI
In short: (§4)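 Freshly isolated Ptch+/- mouse medulloblastoma primary cells were held in short-term Neurobasal-A/B27 (minus vitamin A) culture. They were treated for 72 h with a binary combination of a Gli1 antagonist and a Smo antagonist, each at the stated concentration. Percent growth inhibition was reported.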

Medulloblastoma cell [9] = experiment: Synergistic growth inhibition of mouse Ptch+/- medulloblastoma cells at 0.25 uM after 72 hrs in presence of Gli inhibitor GlaB; assay type: functional; details: read-out: GI; in short: as §4
Medulloblastoma cell [10] = experiment: Synergistic growth inhibition of mouse Ptch+/- medulloblastoma cells at 0.5 uM after 72 hrs in presence of Gli inhibitor GlaB; assay type: functional; details: read-out: GI; in short: as §4
[11] = biological target: Protein smoothened (Mus musculus) (UniProt P56726); experiment: Antagonist activity at smo in SuFu-/- mouse embroyonic fibroblasts assessed as downregulation of Gli2 mRNA levels after 48 hrs by qRT-PCR method; assay type: functional; in short: as §3
MEF [12] = experiment: Downregulation of Gli1 levels in SuFu-/- mouse embroyonic fibroblasts up to 20 uM after 48 hrs by qRT-PCR
MEF [13] = experiment: Downregulation of Gli2 levels in SuFu-/- mouse embroyonic fibroblasts up to 20 uM after 48 hrs by qRT-PCR
[14] = biological target: T2, Zinc finger protein GLI1 (Mus musculus); experiment: Inhibition of Gli1 transcriptional activity in mouse embroyonic fibroblasts up to 30 uM after 24 hrs by renilla luciferase reporter gene assay; in short: as §1

Sequence of Protein smoothened (P56726 whole entry): as above

Compound: COc1cc(OC)c2c(=O)c(-c3ccc(OCC=C(C)C)c(OCC=C(C)C)c3)coc2c1
inhibition of growth at 0.125 µM (Medulloblastoma cell [1]): 28.6%
inhibition of growth at 0.25 µM (Medulloblastoma cell [2]): 42.4%
inhibition of growth at 0.5 µM (Medulloblastoma cell [3]): 46.6%
inhibition of growth at 1 µM (Medulloblastoma cell [4]): 55.9%
inhibition of growth at 2 µM (Medulloblastoma cell [5]): 65.1%

Compound: COc1cc(OC)c2c(=O)c(-c3ccc(OC)c(OC/C=C(\C)CCC=C(C)C)c3)coc2c1
IC50 (Protein smoothened; read-out: IC50): 3.61 µM
IC50 (Zinc finger protein GLI1; read-out: IC50): 21.2 µM

Compound: COc1cc(OC)c2c(=O)c(-c3cccc(O)c3)coc2c1
IC50 (Protein smoothened; read-out: IC50): > 30 µM
IC50 (Zinc finger protein GLI1): Nd(Toxic)

Compound: COc1cc(OC)c2c(=O)c(-c3ccc(OC/C=C(\C)CCC=C(C)C)c(OC)c3)coc2c1
IC50 (Protein smoothened): Nd(Toxic)
IC50 (Zinc finger protein GLI1): Nd(Toxic)

Compound: COc1cc(OC)c2c(=O)c(-c3cccc(OCc4ccc(C(F)(F)F)cc4)c3)coc2c1
IC50 (Protein smoothened; read-out: IC50): 10.5 µM
IC50 (Zinc finger protein GLI1; read-out: IC50): 26.7 µM

Compound: COc1cc(OC)c2c(=O)c(-c3cccc(OCC=C(C)C)c3)coc2c1
IC50 (Protein smoothened; read-out: IC50): > 30 µM
IC50 (Zinc finger protein GLI1; read-out: IC50): > 20 µM

Compound: COc1cc(OC)c2c(=O)c(-c3ccc(OCC=C(C)C)c(OC)c3)coc2c1
IC50 (Protein smoothened; read-out: IC50): 6.97 µM
IC50 (Zinc finger protein GLI1; read-out: IC50): 10.7 µM

Compound: CS(=O)(=O)c1ccc(C(=O)Nc2ccc(Cl)c(-c3ccccn3)c2)c(Cl)c1
inhibition [14]: inactive

Further lines, with some results ahead:

IC50 (Protein smoothened; read-out: IC50): 6.92 µM
IC50 (Zinc finger protein GLI1; read-out: IC50): 39.2 µM
Compound: COc1cc(OC)c2c(=O)c(-c3ccc(OCc4ccccc4)c(OC)c3)coc2c1

IC50 (Protein smoothened; read-out: IC50): 3.72 µM
IC50 (Zinc finger protein GLI1; read-out: IC50): 17.1 µM
Compound: COc1cc(OC)c2c(=O)c(-c3ccc(OC)c(OCc4ccccc4)c3)coc2c1

IC50 (Protein smoothened; read-out: IC50): > 30 µM
Compound: COC(=O)c1ccc(COc2cc(-c3coc4cc(OC)cc(OC)c4c3=O)ccc2OC)cc1
IC50 (Zinc finger protein GLI1): Nd(Toxic)

IC50 (Protein smoothened; read-out: IC50): 3.48 µM
IC50 (Zinc finger protein GLI1; read-out: IC50): 55.3 µM
inhibition [6]: inactive
inhibition [7]: inactive
inhibition [11]: inactive
Compound: COc1cc(OC)c2c(=O)c(-c3ccc(OCc4ccc(C(F)(F)F)cc4)c(OC)c3)coc2c1
inhibition of growth at 0.125 µM (Medulloblastoma cell [1]): 20.8%
inhibition of growth at 0.25 µM (Medulloblastoma cell [2]): 23.5%
inhibition of growth at 0.5 µM (Medulloblastoma cell [3]): 32.5%
inhibition of growth at 1 µM (Medulloblastoma cell [4]): 51.8%
inhibition of growth at 2 µM (Medulloblastoma cell [5]): 54.2%
inhibition of growth at 0.125 µM (Medulloblastoma cell [8]): 33.5%
inhibition of growth at 0.25 µM (Medulloblastoma cell [9]): 53.1%
inhibition of growth at 0.5 µM (Medulloblastoma cell [10]): 60.1%

IC50 (Protein smoothened; read-out: IC50): > 30 µM
Compound: COc1cc(OC)c2c(=O)c(-c3ccc(OC)c(OCc4ccc(C(N)=O)cc4)c3)coc2c1
IC50 (Zinc finger protein GLI1): Nd(Toxic)

IC50 (Protein smoothened; read-out: IC50): > 30 µM
Compound: COc1cc(OC)c2c(=O)c(-c3ccc(OC)c(OCc4ccc([N+](=O)[O-])cc4)c3)coc2c1
IC50 (Zinc finger protein GLI1): Nd(Toxic)

IC50 (Protein smoothened; read-out: IC50): 0.29 µM
IC50 (Zinc finger protein GLI1; read-out: IC50): 57.7 µM
inhibition [6]: inactive
inhibition [7]: inactive
inhibition [11]: inactive
Compound: COc1cc(OC)c2c(=O)c(-c3ccc(OCc4ccccc4)c(OCc4ccccc4)c3)coc2c1
inhibition of growth at 0.125 µM (Medulloblastoma cell [1]): 33.3%
inhibition of growth at 0.25 µM (Medulloblastoma cell [2]): 44.2%
inhibition of growth at 0.5 µM (Medulloblastoma cell [3]): 51.4%
inhibition of growth at 1 µM (Medulloblastoma cell [4]): 61.2%
inhibition of growth at 2 µM (Medulloblastoma cell [5]): 66.6%
inhibition of growth at 0.125 µM (Medulloblastoma cell [8]): 38.3%
inhibition of growth at 0.25 µM (Medulloblastoma cell [9]): 63.4%
inhibition of growth at 0.5 µM (Medulloblastoma cell [10]): 70%

IC50 (Protein smoothened; read-out: IC50): 16 µM
Compound: COc1cc(OC)c2c(=O)c(-c3ccc(OC)c(OCc4ccc(C#N)cc4)c3)coc2c1
IC50 (Zinc finger protein GLI1): Nd(Toxic)

IC50 (Protein smoothened; read-out: IC50): 2.87 µM
IC50 (Zinc finger protein GLI1; read-out: IC50): 5.7 µM
inhibition [6]: Active
Activity (MEF [12]): Active
Activity (MEF [13]): Active
Compound: COc1cc(OC)c2c(=O)c(-c3ccc(OC)c(OCC=C(C)C)c3)coc2c1
inhibition of growth at 0.125 µM (Medulloblastoma cell [1]): 5.9%
inhibition of growth at 0.25 µM (Medulloblastoma cell [2]): 26.3%
inhibition of growth at 0.5 µM (Medulloblastoma cell [3]): 29.2%
inhibition of growth at 1 µM (Medulloblastoma cell [4]): 35.6%
inhibition of growth at 2 µM (Medulloblastoma cell [5]): 55.4%

IC50 (Protein smoothened; read-out: IC50): 2.58 µM
IC50 (Zinc finger protein GLI1; read-out: IC50): 11.5 µM
inhibition [6]: Active
Activity (MEF [12]): Active
Activity (MEF [13]): Active
Compound: COc1cc(OC)c2c(=O)c(-c3ccc(OC)c(OCc4ccc(C(F)(F)F)cc4)c3)coc2c1
inhibition of growth at 0.125 µM (Medulloblastoma cell [1]): 37.7%
inhibition of growth at 0.25 µM (Medulloblastoma cell [2]): 40.6%
inhibition of growth at 0.5 µM (Medulloblastoma cell [3]): 44.5%
inhibition of growth at 1 µM (Medulloblastoma cell [4]): 50.9%
inhibition of growth at 2 µM (Medulloblastoma cell [5]): 54%

From ChEMBL document CHEMBL4270564, “Synergistic inhibition of the Hedgehog pathway by newly designed Smo and Gli antagonists bearing the isoflavone scaffold” (Eur J Med Chem, 2018)
